≈ marks a conversion by molar mass, not a printed value.

Type in all cases: functional
Assay [1] relates to Stenotrophomonas maltophilia. The experiment in a line: Antimicrobial activity against Stenotrophomonas maltophilia KJN2 harboring ampN with xylE-Gmomega cassette insertion by Etest. An outline of the steps: (§1)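 Imipenem and meropenem MICs were read from Etest strips, following the manufacturer's instructions.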
In assay [2] the test system is Stenotrophomonas maltophilia. Nature of the assay: Antimicrobial activity against Stenotrophomonas maltophilia KJG harboring ampG with xylE-Gmomega cassette insertion by Etest. The essentials: as §1
The test system of assay [3] is Stenotrophomonas maltophilia. The experiment in a line: Antimicrobial activity against ampN deficient Stenotrophomonas maltophilia KJ by Etest. The essentials:
as §1

Assay [4] deals with Stenotrophomonas maltophilia. The experiment in a line: Antimicrobial activity against ampN deficient Stenotrophomonas maltophilia KJ harboring ampG with xylE-Gmomega cassette insertion by Etest. An outline of the steps: as §1
Assay [5] concerns Stenotrophomonas maltophilia. Nature of the assay: Antimicrobial activity against Stenotrophomonas maltophilia KJN2 harboring pRK415 plasmid and ampN with xylE-Gmomega cassette insertion by Etest. The essentials:
as §1

Assay [6] deals with Stenotrophomonas maltophilia. Nature of the assay: Antimicrobial activity against Stenotrophomonas maltophilia KJN2 harboring pRK-G plasmid and ampN with xylE-Gmomega cassette insertion by Etest. An outline of the steps:
as §1

Assay [7] has as its system Stenotrophomonas maltophilia. The experiment in a line: Antimicrobial activity against Stenotrophomonas maltophilia KJN2 harboring pRK-NG plasmid and ampN with xylE-Gmomega cassette insertion by Etest. An outline of the steps:
as §1

Assay [8] relates to Stenotrophomonas maltophilia. Nature of the assay: Antimicrobial activity against Stenotrophomonas maltophilia KJN2 harboring pRK-EcG plasmid and ampN with xylE-Gmomega cassette insertion by Etest. An outline of the steps:
as §1

Assay [9] deals with Stenotrophomonas maltophilia. Nature of the assay: Antimicrobial activity against Stenotrophomonas maltophilia KJ by Etest. The essentials:
as §1

The subject of assay [10] is Stenotrophomonas maltophilia. The experiment in a line: Antimicrobial activity against Stenotrophomonas maltophilia KJN1 harboring ampN with xylE-Gmomega cassette insertion by Etest. The essentials:
as §1

Assay [11] has as its system Stenotrophomonas maltophilia. Nature of the assay: Antimicrobial activity against ampN deficient Stenotrophomonas maltophilia KJ by agar dilution method. The essentials:
(§2)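 MICs were determined in triplicate by standard 2-fold serial agar dilution, following CLSI guidelines.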
A general note: Agar dilution tests growth on a series of plates holding different concentrations.

The test system of assay [12] is Stenotrophomonas maltophilia. The experiment in a line: Antimicrobial activity against Stenotrophomonas maltophilia KJ by agar dilution method. An outline of the steps:
as §2

The subject of assay [13] is Stenotrophomonas maltophilia. Nature of the assay: Antimicrobial activity against Stenotrophomonas maltophilia KJN1 harboring ampN with xylE-Gmomega cassette insertion by agar dilution method. An outline of the steps:
as §2

Assay [14] concerns Stenotrophomonas maltophilia. The experiment in a line: Antimicrobial activity against Stenotrophomonas maltophilia KJN2 harboring ampN with xylE-Gmomega cassette insertion by agar dilution method. The essentials:
as §2

Assay [15] relates to Stenotrophomonas maltophilia. Nature of the assay: Antimicrobial activity against Stenotrophomonas maltophilia KJG harboring ampG with xylE-Gmomega cassette insertion by agar dilution method. The essentials:
as §2

The test system of assay [16] is Stenotrophomonas maltophilia. Nature of the assay: Antimicrobial activity against ampN deficient Stenotrophomonas maltophilia KJ harboring ampG with xylE-Gmomega cassette insertion by agar dilution method. The essentials: as §2
Assay [17] concerns Stenotrophomonas maltophilia. The experiment in a line: Antimicrobial activity against Stenotrophomonas maltophilia KJ harboring pRK415 plasmid by agar dilution method. The essentials:
as §2

Assay [18] relates to Stenotrophomonas maltophilia. Nature of the assay: Antimicrobial activity against Stenotrophomonas maltophilia KJ harboring pRK-NG plasmid by agar dilution method. The essentials: as §2
The test system of assay [19] is Stenotrophomonas maltophilia. Nature of the assay: Antimicrobial activity against Stenotrophomonas maltophilia KJN2 harboring pRK415 plasmid and ampN with xylE-Gmomega cassette insertion by agar dilution method. An outline of the steps:
as §2

Assay [20] concerns Stenotrophomonas maltophilia. The experiment in a line: Antimicrobial activity against Stenotrophomonas maltophilia KJN2 harboring pRK-G plasmid and ampN with xylE-Gmomega cassette insertion by agar dilution method. An outline of the steps:
as §2

Assay [21] concerns Stenotrophomonas maltophilia. Nature of the assay: Antimicrobial activity against Stenotrophomonas maltophilia KJN2 harboring pRK-NG plasmid and ampN with xylE-Gmomega cassette insertion by agar dilution method. The essentials:
as §2

Assay [22] deals with Stenotrophomonas maltophilia. Nature of the assay: Antimicrobial activity against Stenotrophomonas maltophilia KJN2 harboring pRK-EcG plasmid and ampN with xylE-Gmomega cassette insertion by agar dilution method. The essentials: as §2

Consider `C[C@@H](O)[C@H]1C(=O)N2C(C(=O)O)=C(SCCNC=N)C[C@H]12` [IMIPENEM ANHYDROUS], for which the MIC in [1] was found to be 2 µg/mL (≈ 6.68 µM); in assay [2], 2 µg/mL (≈ 6.68 µM); in assay [3], 4 µg/mL (≈ 13.4 µM); in [4] it was 2 µg/mL (≈ 6.68 µM); in assay [5], 1.5 µg/mL (≈ 5.01 µM); in assay [6] it was 3 µg/mL (≈ 10 µM). The MIC in assay [7] was above 32 µg/mL; in assay [8] it was above 32 µg/mL; in [9], above 32 µg/mL; in [10], 4 µg/mL (≈ 13.4 µM).

As for `CCN1CCN(C(=O)N[C@@H](C(=O)N[C@@H]2C(=O)N3[C@@H]2SC(C)(C)[C@@H]3C(=O)O)c2ccccc2)C(=O)C1=O` [PIPERACILLIN], the MIC in [11] was 32 µg/mL (≈ 61.8 µM); in assay [12], 1020 µg/mL (≈ 1980 µM); in assay [13] it was 32 µg/mL (≈ 61.8 µM); in [14], 16 µg/mL (≈ 30.9 µM); in assay [15], 32 µg/mL (≈ 61.8 µM); in [16] it was 16 µg/mL (≈ 30.9 µM). Besides, the MIC came to 1020 µg/mL (≈ 1980 µM) in assay [17]; 1020 µg/mL (≈ 1980 µM) in assay [18]; 16 µg/mL (≈ 30.9 µM) in [19]; 32 µg/mL (≈ 61.8 µM) in assay [20]; 1020 µg/mL (≈ 1980 µM) in assay [21]; 512 µg/mL (≈ 989 µM) in assay [22].

In the case of `CO[C@@]1(NC(=O)Cc2cccs2)C(=O)N2C(C(=O)O)=C(COC(N)=O)CS[C@@H]21` [CEFOXITIN], the MIC amounted to 32 µg/mL (≈ 74.9 µM) in assay [11]; 1020 µg/mL (≈ 2400 µM) in assay [12]; 32 µg/mL (≈ 74.9 µM) in assay [13]; 32 µg/mL (≈ 74.9 µM) in assay [14]; 32 µg/mL (≈ 74.9 µM) in assay [15]; 32 µg/mL (≈ 74.9 µM) in assay [16]. In addition, the MIC in assay [17] was 1020 µg/mL (≈ 2400 µM); in [18], 1020 µg/mL (≈ 2400 µM); in [19], 32 µg/mL (≈ 74.9 µM); in [20] it was 64 µg/mL (≈ 150 µM); in [21] it was 1020 µg/mL (≈ 2400 µM); in assay [22] it was 1020 µg/mL (≈ 2400 µM).

As a reminder, the MIC is the smallest concentration in the dilution series that meets the test's criterion for growth inhibition. Read a low MIC as greater potency.

The record behind these values is ChEMBL document CHEMBL1275592, “AmpN-AmpG operon is essential for expression of L1 and L2 beta-lactamases in Stenotrophomonas maltophilia” (2010).
